≈ marks a conversion by molar mass, not a printed value.
How the values were obtained:
Mycobacterium avium [1] = test: In Vitro antimicrobial activity against the Mycobacterium avium complex (MAC) Wild type strain AN1; format: functional
How it was run: (§1)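 MIC by radiometric broth dilution (BACTEC 460-TB) in 7H12 liquid medium containing 14C-palmitic acid. Growth read as 14CO2 release, recorded as growth index (0–999). Compounds stocked in DMSO; working solutions at 40-fold final concentration made in sterile distilled water. Ethambutol reference. MIC expressed in µg/mL.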

Mycobacterium avium [2] = test: In Vitro antimicrobial activity against the Mycobacterium avium complex (MAC) Wild type strain AN3; format: functional; how it was run: as §1
Mycobacterium avium [3] = test: In Vitro antimicrobial activity against the Mycobacterium avium complex (MAC) strain ATCC 15769; format: functional; how it was run: as §1
Mycobacterium avium [4] = test: In Vitro antimicrobial activity against the Mycobacterium avium complex (MAC) Wild type strain AN2; format: functional; how it was run: as §1
[5] = test system: Mycobacterium tuberculosis; test: In Vitro antimicrobial activity against the Mycobacterium tuberculosis (MT) strain H-37-Rv ATCC; format: functional; how it was run: as §1
[6] = test system: Mycobacterium tuberculosis; test: In Vitro antimicrobial activity against the Mycobacterium tuberculosis (MT) Wild type strain MT-1; format: functional; how it was run: as §1
Mycobacterium avium [7] = test: In Vitro antimicrobial activity against the Mycobacterium avium complex (MAC) Wild type strain ISS 486; format: functional; how it was run: as §1
[8] = test system: Mycobacterium tuberculosis; test: In Vitro antimicrobial activity against the Mycobacterium tuberculosis (MT) Wild type strain MT-2; format: functional; how it was run: as §1
[9] = Clearance (CL) value in rats after intravenous administration.; format: ADME, organism-based; settings: rat, in vivo, read-out: CI
How it was run: (§2)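 Male Wistar rats (250-300 g), single 20 mg/kg i.v. dose in poly(ethylene glycol) 400, given through a permanent jugular-vein cannula that also served for blood sampling. Plasma levels measured by GC-MS (electron impact 70 eV; ions 233, 181, 168, 137, 104 monitored). Parameters derived by noncompartmental analysis.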

[10] = Mean residence time (MRT) in rats after intravenous administration; format: ADME, organism-based; settings: rat, in vivo; how it was run: as §2
[11] = Elimination half life value after intravenous administration in rats; format: ADME, organism-based; settings: rat, in vivo; how it was run: as §2
[12] = Area under curve (AUC) value of the compound; format: ADME; how it was run: as §2
[13] = Volume of distribution in rats after intravenous administration; format: ADME, organism-based; settings: rat, in vivo, read-out: Vss; how it was run: as §2

SMILES | MIC (Mycobacterium avium [1]) [µg/mL] | MIC (Mycobacterium avium [2]) [µg/mL] | MIC (Mycobacterium avium [3]) [µg/mL] | MIC (Mycobacterium avium [4]) [µg/mL] | MIC [5] [µg/mL] | MIC [6] [µg/mL] | MIC (Mycobacterium avium [7]) [µg/mL] | MIC [8] [µg/mL] | clearance [9] [mL/min] | MRT [10] [min] | half-life [11] [min] | AUC [12] [ng·h/mL] | Vd [13] [L]
OCC/N=C(\S)c1cccnc1S | 4 (≈ 18.7 µM) | 4 (≈ 18.7 µM) | 8 (≈ 37.3 µM) | 8 (≈ 37.3 µM) | 2 (≈ 9.33 µM) | 4 (≈ 18.7 µM) | 8 (≈ 37.3 µM) | 8 (≈ 37.3 µM) |  |  |  |  | 
CCCCCCCC/N=C(\S)c1cccnc1S | 8 (≈ 28.3 µM) | 4 (≈ 14.2 µM) | 4 (≈ 14.2 µM) | 4 (≈ 14.2 µM) | 1 (≈ 3.54 µM) | 4 (≈ 14.2 µM) | 8 (≈ 28.3 µM) | 4 (≈ 14.2 µM) |  |  |  |  | 
CCCCCC/N=C(\S)c1cccnc1S | 1 (≈ 3.93 µM) | 1 (≈ 3.93 µM) | 1 (≈ 3.93 µM) | 1 (≈ 3.93 µM) | 1 (≈ 3.93 µM) | 1 (≈ 3.93 µM) | 0.5 (≈ 1.97 µM) | 2 (≈ 7.86 µM) |  |  |  |  | 
CCCCCCCCCCCCCCCCCC/N=C(\S)c1cccnc1S | 32 (≈ 75.7 µM) | 32 (≈ 75.7 µM) | 64 (≈ 151 µM) | 32 (≈ 75.7 µM) | 32 (≈ 75.7 µM) | 64 (≈ 151 µM) | 32 (≈ 75.7 µM) | 64 (≈ 151 µM) |  |  |  |  | 
CCC/N=C(\S)c1cccnc1S | 2 (≈ 9.42 µM) | 2 (≈ 9.42 µM) | 2 (≈ 9.42 µM) | 4 (≈ 18.8 µM) | 2 (≈ 9.42 µM) | 4 (≈ 18.8 µM) | 1 (≈ 4.71 µM) | 4 (≈ 18.8 µM) |  |  |  |  | 
S/C(=N\C1CCCCC1)c1cccnc1S | 4 (≈ 15.8 µM) | 4 (≈ 15.8 µM) | 4 (≈ 15.8 µM) | 4 (≈ 15.8 µM) | 0.5 (≈ 1.98 µM) | 4 (≈ 15.8 µM) | 4 (≈ 15.8 µM) | 1 (≈ 3.96 µM) |  |  |  |  | 
CCCCCCNC(=O)c1cccnc1S |  |  | 8 (≈ 33.6 µM) |  | 8 (≈ 33.6 µM) | 8 (≈ 33.6 µM) |  | 16 (≈ 67.1 µM) |  |  |  |  | 
C/N=C(\S)c1cccnc1S | 8 (≈ 43.4 µM) | 4 (≈ 21.7 µM) | 4 (≈ 21.7 µM) | 4 (≈ 21.7 µM) | 2 (≈ 10.9 µM) | 1 (≈ 5.43 µM) | 4 (≈ 21.7 µM) | 1 (≈ 5.43 µM) |  |  |  |  | 
CC[C@@H](CO)NCCN[C@@H](CC)CO [ETHAMBUTOL] | 1 (≈ 4.89 µM) | 2 (≈ 9.79 µM) |  | 0.5 (≈ 2.45 µM) | < 2 | < 2 | 2 (≈ 9.79 µM) | < 2 |  |  |  |  | 
CCCCCCC/N=C(\S)c1cccnc1S | 4 (≈ 14.9 µM) | 4 (≈ 14.9 µM) | 2 (≈ 7.45 µM) | 4 (≈ 14.9 µM) | 0.5 (≈ 1.86 µM) | 2 (≈ 7.45 µM) | 4 (≈ 14.9 µM) | 2 (≈ 7.45 µM) | 50 | 28.9 | 28 | 8250 | 1.28

Reference: ChEMBL document CHEMBL1133661, “Synthesis and in vitro anti-mycobacterium activity of N-alkyl-1, 2-dihydro-2-thioxo-3-pyridinecarbothioamides. Preliminary toxicity and pharmacokinetic evaluation” (J Med Chem, 2000)
